# Data as given in ChEMBL document CHEMBL1158168, “Condensed bridgehead nitrogen heterocyclic system: synthesis and pharmacological activities of 1,2,4-triazolo-[3,4-b]-1,3,4-thiadiazole derivatives of ibuprofen and biphenyl-4-yloxy acetic acid” (Eur J Med Chem, 2008).
# The source made the active and inactive calls. The calls are words filed in the database; no cut-off is given here.
# How the values were obtained:
# Rattus norvegicus [1] = assay: Antiinflammatory activity in Wistar albino rat assessed as inhibition of carrageenan-induced paw edema administered at equimolar oral dose relative to 10 mg/kg fluribiprofen measured 4 hrs after carrageenan challenge; type: functional
# Outline: (§1)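 Wistar rats of either sex (180-200 g), six per group, dosed orally in a 0.5% CMC vehicle. One hour later, 0.1 mL of […] in 0.9% NaCl was injected sub-plantar into the right hind paw. Paw volume was read by plethysmometer before and 4 h after carrageenan, and percent inhibition was calculated.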
# Staphylococcus aureus = assay: Antibacterial activity against Staphylococcus aureus ATCC 19433 by cup plate method; type: functional
# Outline: (§2)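 Cup-plate diffusion on nutrient agar, with compounds dissolved in DMF. Compounds were tested at 200, 100, 50 and 25; those inhibiting at 25 were also tested at 12.5 and 6.25. MIC is the lowest concentration preventing visible growth on the plate.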
# Escherichia coli = assay: Antibacterial activity against sEscherichia coli ATCC 25922 by cup plate method; type: functional; outline: as §2
# Candida albicans = assay: Antimicrobial activity against Candida albicans ATCC 2091 by cup plate method; type: functional
# Outline: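 Candida albicans grown on Sabouraud dextrose medium and tested by cup-plate diffusion, with compounds dissolved in DMF. Compounds were tested at 200, 100, 50 and 25; those inhibiting at 25 were also tested at 12.5 and 6.25. MIC is the lowest concentration preventing visible growth.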
# Rattus norvegicus [2] = assay: Antiinflammatory activity in Wistar albino rat assessed as inhibition of carrageenan-induced paw edema administered at equimolar oral dose relative to 70 mg/kg ibuprofen measured 4 hrs after carrageenan challenge; type: functional; outline: as §1
# Rattus norvegicus [3] = assay: Gastrointestinal toxicity in rat assessed as gastric mucosal damage severity index administered at equimolar oral dose relative to 210 mg/kg ibuprofen; type: organism-based, Gastric mucosa; design: dose 210 mg/kg, route oral; settings: in vivo
# Outline: (§3)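 Rats, six per group, were fasted 24 h with water allowed, then dosed orally in a 0.5% CMC vehicle. They were fed normally for 17 h and then sacrificed. Stomachs were opened along the greater curvature and mucosal lesions scored under a magnifier (0.5 redness to 3.0 for more than 5 ulcers). Severity index is the mean group score minus the control mean.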
# Rattus norvegicus [4] = assay: Inhibition of lipid peroxidation in rat assessed as malondialdehyde level per 100 mg of tissue administered at equimolar oral dose relative to 210 mg/kg ibuprofen; type: functional
# Outline: (§4)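 Gastric mucosa was scraped from the stomachs after ulcer scoring. 100 mg was homogenized in ice-cold 1.15% KCl and reacted with SDS, acetate buffer (pH 3.5) and 0.8% TBA at 95 °C for 60 min. The product was extracted into n-butanol/pyridine (15:1) and absorbance read at 532 nm. MDA was calculated using ε 1.56 × 10⁵ M⁻¹cm⁻¹ and expressed per 100 mg tissue.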
# Mus musculus [5] = assay: Analgesic activity in Swiss albino mouse assessed as effect on reaction time for tail withdrawal administered at 70 mg/kg, po after 4 hrs by tail immersion method; type: functional
# Outline: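 Swiss albino mice of either sex (25-30 g), six per group. Compounds were given orally as a suspension in 0.5% w/v CMC in water. Tail-withdrawal reaction time was measured before dosing and 4 h after, by immersing the lower 5 cm of the tail in water held at 55 ± 0.5 °C.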
# Rattus norvegicus [6] = assay: Gastrointestinal toxicity in rat assessed as gastric mucosal damage severity index at 210 mg/kg, po; type: organism-based, Gastric mucosa; design: dose 210 mg/kg, route oral; settings: in vivo; outline: as §3
# Rattus norvegicus [7] = assay: Inhibition of lipid peroxidation in rat assessed as malondialdehyde level per 100 mg of tissue at 210 mg/kg, po; type: functional; outline: as §4
# Rattus norvegicus [8] = assay: Gastrointestinal toxicity in rat assessed as gastric mucosal damage severity index administered at equimolar oral dose relative to 30 mg/kg fluribiprofen; type: organism-based, Gastric mucosa; design: dose 30 mg/kg, route oral; settings: in vivo; outline: as §3
# Rattus norvegicus [9] = assay: Hepatotoxicity in po dosed Wistar albino rat assessed as serum glutamate oxaloacetate transaminase activity after 7 days; type: toxicity, organism-based; settings: in vivo, 168 h
# Rattus norvegicus [10] = assay: Hepatotoxicity in po dosed Wistar albino rat assessed as serum glutamate pyruvate transaminase activity after 7 days; type: toxicity, organism-based; settings: in vivo, 168 h
# Rattus norvegicus [11] = assay: Hepatotoxicity in po dosed Wistar albino rat assessed as alkaline phosphatase activity after 7 days; type: toxicity, organism-based; settings: in vivo, 168 h
# Rattus norvegicus [12] = assay: Hepatotoxicity in po dosed Wistar albino rat assessed as total protein content after 7 days; type: toxicity, organism-based; settings: in vivo, 168 h
# Rattus norvegicus [13] = assay: Hepatotoxicity in po dosed Wistar albino rat assessed as total albumin content after 7 days; type: toxicity, organism-based; settings: in vivo, 168 h
# Rattus norvegicus [14] = assay: Hepatotoxicity in po dosed Wistar albino rat assessed as hepatocyte necrosis after 7 days; type: toxicity, organism-based; settings: hepatocytes, 168 h
# Rattus norvegicus [15] = assay: Antiinflammatory activity in Wistar albino rat assessed as inhibition of carrageenan-induced paw edema at 10 mg/kg, po measured 4 hrs after carrageenan challenge; type: functional
# Outline: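 Wistar albino rats of either sex, 180-200 g, groups of six; oral dosing, vehicle 0.5% CMC. 0.1 mL of 0.1% carrageenan in sterile 0.9% NaCl injected subplantar into the right hind paw 1 h after dosing. Paw volume measured by plethysmometer before and 4 h after carrageenan; percent inhibition calculated.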
# Rattus norvegicus [16] = assay: Gastrointestinal toxicity in rat assessed as gastric mucosal damage severity index at 30 mg/kg, po; type: organism-based, Gastric mucosa; design: dose 30 mg/kg, route oral; settings: in vivo
# Outline: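 Rats, groups of six, food but not water withheld 24 h; oral dosing in 0.5% CMC. Normal diet for 17 h, then sacrificed. Stomach opened along the greater curvature and inspected under a magnifying glass. Scored 0.5 redness to 3.0 (>5 ulcers); severity index is the group mean score minus the control mean.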
# Rattus norvegicus [17] = assay: Inhibition of lipid peroxidation in rat assessed as malondialdehyde level per 100 mg of tissue at 30 mg/kg, po; type: functional
# Outline: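 Gastric mucosa scraped from stomachs after ulcerogenicity testing; 100 mg homogenized in 1.15% ice-cold KCl. TBA method with SDS and acetate buffer pH 3.5, heated at 95 °C for 60 min. Extracted into n-butanol/pyridine 15:1, absorbance read at 532 nm. Expressed as nmol MDA/100 mg tissue using ε 1.56 × 10⁵ cm⁻¹ M⁻¹.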
# Mus musculus [18] = assay: Analgesic activity in Swiss albino mouse assessed as effect on reaction time for tail withdrawal administered at 10 mg/kg, po after 4 hrs by tail immersion method; type: functional
# Outline: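 Swiss albino mice of either sex, 25-30 g, groups of six; oral dosing as suspension in 0.5% w/v CMC in water. Tail immersion: lower 5 cm of tail dipped in water held at 55 ± 0.5 °C. Reaction time taken before and 4 h after dosing.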
Structure (SMILES),inhibition in vivo (Rattus norvegicus [1]) [%],MIC (Staphylococcus aureus) [µg/mL],MIC (Escherichia coli) [µg/mL],MIC (Candida albicans) [µg/mL],inhibition in vivo (Rattus norvegicus [2]) [%],also measured
Nc1ccccc1-c1nn2c(COc3ccc(-c4ccccc4)cc3)nnc2s1,47.7,25,50,25,–,–
CC(C)Cc1ccc(C(C)c2nnc3sc(Nc4ccccc4)nn23)cc1 (stereo unspecified),–,100,25,–,68.2,Activity (Candida albicans): inactive; UI (Rattus norvegicus [3]): 0.667; Activity (Rattus norvegicus [4]): 5.12 nmol
CC(=O)N1CCN(c2ccc(OCC3COC(Cn4ccnc4)(c4ccc(Cl)cc4Cl)O3)cc2)CC1 (stereo unspecified) [KETOCONAZOLE],–,–,–,6.25,–,–
c1ccc(-c2ccc(OCc3nnc4sc(-c5ccccc5)nn34)cc2)cc1,65.1,25,25,–,–,Activity (Candida albicans): inactive
CC(C)Cc1ccc(C(C)c2nnc3sc(-c4ccccc4N)nn23)cc1 (stereo unspecified),–,200,100,12.5,57.6,–
Clc1ccc(-c2nn3c(COc4ccc(-c5ccccc5)cc4)nnc3s2)c(Cl)c1,–,25,50,–,–,–
CC(C)Cc1ccc(C(C)c2nnc3sc(-c4ccc(N)cc4)nn23)cc1 (stereo unspecified),–,200,12.5,200,78.8,UI (Rattus norvegicus [3]): 0.75; Activity (Rattus norvegicus [4]): 5.65 nmol
CCCCNc1nn2c(COc3ccc(-c4ccccc4)cc3)nnc2s1,65.9,–,100,25,–,Activity (Staphylococcus aureus): inactive
CC(C)Cc1ccc(C(C)c2nnc3sc(Cc4ccccc4Nc4c(Cl)cccc4Cl)nn23)cc1 (stereo unspecified),–,50,200,200,18.2,–
CC(C)Cc1ccc(C(C)C(=O)O)cc1 (stereo unspecified) [IBUPROFEN],–,–,–,–,–,inhibition in vivo at 70 mg/kg (Mus musculus [5]): 74.1%; UI (Rattus norvegicus [6]): 2; Activity (Rattus norvegicus [7]): 7.79 nmol
Cc1ccc(Nc2nn3c(C(C)c4ccc(CC(C)C)cc4)nnc3s2)c(C)c1 (stereo unspecified),–,200,50,200,53,–
Fc1ccc(Nc2nn3c(COc4ccc(-c5ccccc5)cc4)nnc3s2)cc1,78.2,–,25,–,–,Activity (Staphylococcus aureus): inactive; Activity (Candida albicans): inactive; UI (Rattus norvegicus [8]): 0.666; Activity (Rattus norvegicus [9]): 137 U/ml; Activity (Rattus norvegicus [10]): 26.5 U/ml; Activity (Rattus norvegicus [11]): 17.07 U/ml; Activity (Rattus norvegicus [12]): 0.9 g/dL; Activity (Rattus norvegicus [13]): 0.71 g/dL; Activity (Rattus norvegicus [14]): Non-toxic
Clc1ccc(OCc2nn3c(COc4ccc(-c5ccccc5)cc4)nnc3s2)c(Cl)c1,50.8,25,50,50,–,–
Clc1ccc(-c2nn3c(COc4ccc(-c5ccccc5)cc4)nnc3s2)cc1,78.8,100,25,50,–,UI (Rattus norvegicus [8]): 0.833
CC(C)Cc1ccc(C(C)c2nnc3sc(Nc4ccc(F)cc4)nn23)cc1 (stereo unspecified),–,200,200,200,28,–
Nc1ccc(-c2nn3c(COc4ccc(-c5ccccc5)cc4)nnc3s2)cc1,76.5,50,200,200,–,UI (Rattus norvegicus [8]): 0.417
CC(C(=O)O)c1ccc(-c2ccccc2)c(F)c1 (stereo unspecified) [FLURBIPROFEN],–,–,–,–,–,inhibition in vivo at 10 mg/kg (Rattus norvegicus [15]): 80.3%; UI (Rattus norvegicus [16]): 1.666; Activity (Rattus norvegicus [17]): 7.51 nmol; inhibition in vivo at 10 mg/kg (Mus musculus [18]): 69.5%
c1ccc(Nc2nn3c(COc4ccc(-c5ccccc5)cc4)nnc3s2)cc1,–,–,25,200,–,Activity (Staphylococcus aureus): inactive
CC(C)Cc1ccc(C(C)c2nnc3sc(-c4ccc(Cl)cc4Cl)nn23)cc1 (stereo unspecified),–,200,200,200,80.3,UI (Rattus norvegicus [3]): 0.333; Activity (Rattus norvegicus [4]): 5.04 nmol; Activity (Rattus norvegicus [9]): 147.5 U/ml; Activity (Rattus norvegicus [10]): 28.17 U/ml; Activity (Rattus norvegicus [11]): 15.18 U/ml; Activity (Rattus norvegicus [12]): 1.89 g/dL; Activity (Rattus norvegicus [13]): 1.8 g/dL; Activity (Rattus norvegicus [14]): Non-toxic
CC(C)Cc1ccc(C(C)c2nnc3sc(COc4ccc(Cl)cc4Cl)nn23)cc1 (stereo unspecified),–,200,25,100,38.6,–
Cc1ccc(Nc2nn3c(COc4ccc(-c5ccccc5)cc4)nnc3s2)c(C)c1,39.4,–,50,100,–,Activity (Staphylococcus aureus): inactive
CCCCNc1nn2c(C(C)c3ccc(CC(C)C)cc3)nnc2s1 (stereo unspecified),–,200,100,50,80.3,UI (Rattus norvegicus [3]): 1; Activity (Rattus norvegicus [4]): 5.78 nmol
CC1COc2c(N3CCN(C)CC3)c(F)cc3c(=O)c(C(=O)O)cn1c23 (stereo unspecified) [OFLOXACIN],–,6.25,6.25,–,–,–
